Rows were chosen to be rich in hits. Some 1.8% of all compounds tested hit in one or more screens of this group.
CHRM5 agonist = CHRM5 agonism in calcium assay; P08912; CHO-K1 hM5 cells, Fluo-8 calcium fluorescence; 0% DMSO wells, 100% maximal acetylcholine response; activation, % at 3 µM; actives 0.19% (n = 360,000); AID 624037;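 active = activation above the run's mean over test compounds plus 3 SD, cut at about 23% in these data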;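 note: signal is peak over basal fluorescence ratio across the kinetic read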
CHRM5 PAM = CHRM5 positive allosteric modulation | CHO-K1 hM5, Fluo-8 calcium, ACh EC20 PAM; 0% = ACh EC20, 100% = ACh EC100 | activation, % at 3 µM | actives 0.3% (n = 360,000);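 active = activation above the run cutoff, the mean activation of all test compounds plus 3 SD, cut at about 18% in these data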
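System – CHO-K1 hM5 cells · Compound – 3 µM, single dose · Incubation – compound preincubation 140 s before EC20 acetylcholine addition · Technique – Fluo-8 calcium fluorescence · Measure – Max/basal fluorescence ratio as % of EC20–EC100 ACh window · Benchmarks – low control EC20 acetylcholine (0%), high control EC100 acetylcholine (100%) · Replication – singlicate, one well per test compound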
M4 PAM = CHRM4 positive allosteric modulation; activation, % at 3 µM; actives 0.4% (n = 360,000); P08173; CHO-K1 hM4/Gqi5, Fluo-8 calcium fluorescence, ACh EC20; 0% = ACh EC20, 100% = maximal ACh;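 active = activation above its plate's cutoff, the mean activation of sample wells plus 3 SD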
Target sequence (P08173 whole entry, looked up): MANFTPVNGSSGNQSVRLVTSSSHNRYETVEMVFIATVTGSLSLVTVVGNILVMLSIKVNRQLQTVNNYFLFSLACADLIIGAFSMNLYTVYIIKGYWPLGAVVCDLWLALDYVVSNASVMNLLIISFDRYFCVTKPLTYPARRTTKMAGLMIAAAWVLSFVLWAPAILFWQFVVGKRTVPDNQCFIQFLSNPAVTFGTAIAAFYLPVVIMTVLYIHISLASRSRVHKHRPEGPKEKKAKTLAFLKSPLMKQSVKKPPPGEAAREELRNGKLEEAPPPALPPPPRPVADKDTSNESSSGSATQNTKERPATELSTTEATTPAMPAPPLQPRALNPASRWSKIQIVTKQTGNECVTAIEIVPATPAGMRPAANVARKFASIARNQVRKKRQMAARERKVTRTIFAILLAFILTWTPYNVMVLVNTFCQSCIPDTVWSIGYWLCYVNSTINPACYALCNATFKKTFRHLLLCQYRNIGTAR
CHRM4 agonist = agonists of human muscarinic M4 receptor (CHRM4). P08173. CHO-K1 hM4/Gqi5, Fluo-8 calcium fluorescence; vehicle 0%, full acetylcholine response 100%. activation, % at 3 µM. actives 0.14% (n = 360,000). AID 624127;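 active = activation above the run mean over all test wells plus 3 SD, cut at about 32% in these data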;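 note: peak over basal fluorescence ratio per well then scaled between controls; 0% = DMSO wells and 100% = acetylcholine at EC100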
M5 antag = CHRM5 antagonism in calcium assay; P08912; CHO-hM5 cells, Fluo-8 calcium fluorescence, ACh EC80; inhibition, % at 3 µM; actives 0.59% (n = 360,000);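 active = inhibition above a per-plate cutoff, the mean of that plate's test compounds plus 3 SD, cut at about 27% in these data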;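 note: 0% = acetylcholine EC80 with DMSO and 100% = DMSO without agonist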
CHRM4 antagonist = blocks acetylcholine activation of human M4 receptor. P08173. CHO-hM4 cells, ACh EC80, Fluo-8 calcium fluorescence. inhibition, % at 3 µM. actives 0.73% (n = 360,000). AID 624125;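 active = inhibition above its plate's cutoff, the mean inhibition of sample wells plus 3 SD, cut at about 27% in these data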;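 note: 0% = acetylcholine EC80 with DMSO and 100% = DMSO without agonist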
* hit, by the source's call.

SMILES | CHRM5 agonist | CHRM5 PAM | M4 PAM | CHRM4 agonist | M5 antag | CHRM4 antagonist
O=C(c1ccc(C#CC2(O)CCCCC2)cc1)N1CCN(C(c2ccccc2)c2ccccc2)CC1 | -10 | -14 | -25 | 2 | 17 | 35*
COCCN(C(=O)CCl)C(C(=O)NC1CCCCC1)c1ccccc1C (configuration not stated) | -3 | 1 | -12 | -1 | -1 | 14
CCOC(=O)N1CCN(C(=O)COC(=O)COc2c(C)cc(C)cc2C)CC1 | 1 | 4 | 24* | 1 | 5 | -15
CC(C)(C)c1ccc(Nc2n[nH]c3ccccc23)cc1 | 0 | -2 | 21* | -1 | -5 | -23
COc1ccc(Cl)cc1NC(=O)CSc1sc2c(O)cc(=O)[nH]c2c1C#N | -1 | 15 | 23* | 7 | 19 | 4
COc1ccc(S(=O)(=O)N2CCOCC2)cc1NC(=O)COC(=O)c1ccc([N+](=O)[O-])s1 | 1 | -8 | 3 | 5 | 12 | -7
CCN(CC)CCNC(=O)c1ccc2c(=O)n(C3CCCC3)c(=S)[nH]c2c1 | -8 | -3 | -27 | 2 | 1 | 27*
CCOc1ccccc1NC(=O)COC(=O)c1cnc(C)cn1 | 1 | -2 | 2 | -1 | 4 | -1
Cc1nn(CC(=O)NCCCN2CCC(Cc3ccccc3)CC2)c(=O)c2cc(-c3ccccc3)nn12 | -6 | -5 | -14 | 10 | 7 | 17
CCCn1c(SCC(=O)Nc2cccc(S(=O)(=O)NC3=NCCCCC3)c2)nc2ccccc2c1=O | -1 | 24* | 4 | 0 | -5 | -5
CC1CCCCN1C/C=C/c1ccccc1[N+](=O)[O-] (configuration not stated) | -12 | -21 | -27 | 2 | 11 | 34*
NC(=O)CC[C@@H]1NC(=O)[C@H](CO)NC(=O)c2cc([N+](=O)[O-])cc(I)c2OCC[C@@H](C(N)=O)NC1=O | 5 | 2 | 5 | 1 | -4 | 7
COc1cc(OC)cc(OC2(C)CCN(Cc3ccc(OC(C)C)cc3)C2)c1 (configuration not stated) | 0 | -15 | -10 | 2 | 11 | 53*
C#CCNC(=O)C[C@@H]1C[C@@]2(C(=O)OC)CCCCC=C2N(Cc2ccc(Cl)cc2Cl)C1=O | 0 | 1 | 1 | 2 | -6 | -6
CN(C)C(=O)CSc1nc2ccccc2n1Cc1ccccc1 | -8 | -9 | -5 | 0 | 12 | 0
Cc1ccc(NC(=O)CN2C(=O)NC3(CCCc4ccccc43)C2=O)cc1S(=O)(=O)N1CCOCC1 (configuration not stated) | -9 | -20 | -10 | 20 | 100* | -6
CC1(C)CC(=O)C2=C(C1)NC(=O)CC2c1cc2c(cc1Br)OCO2 (configuration not stated) | -3 | -2 | 24* | 3 | 3 | -1
CCc1ccc(OCC(=O)Nc2ccc(-c3cc4ccccc4oc3=O)c(OC)c2)cc1 | 2 | -15 | -20 | 6 | 31* | 15
CC(CN(C)C)CN1c2ccccc2CCc2ccccc21 (configuration not stated) | 0 | -19 | -19 | 6 | 99* | 87*
CC(C)(C)S(=O)N1Cc2cc(C(=O)Nc3ccc(-c4ccccc4)cc3)nc(-c3cccc(-c4cc5ccccc5o4)c3)c2[C@@H]1CCO (some centres not stated) | 4 | 12 | 21* | 1 | -5 | -8
O=C(Nc1ccc(Cl)cc1)Nc1nnc(CSCc2ccccc2)s1 | -1 | 0 | 29* | 3 | 3 | 4
CC1=CC(C)(C)N(C(=O)c2ccccc2)c2ccccc21 | 0 | 2 | 7 | -4 | -1 | -11
CCOc1ccc(NC(=O)[C@H](Cc2ccccc2)NC(=O)C2CCNCC2)cc1 | -4 | -2 | 0 | 0 | 7 | -1
O=C(Nc1ccc(Cl)cc1)N1CCC(c2nc(-c3ccc(F)cc3)no2)CC1 | 3 | -24 | -17 | 21 | 47* | 19
CCSc1nnc(NC(=O)NC(CC)(C(F)(F)F)C(F)(F)F)s1 | 3 | -21 | -9 | 9 | 31* | 8
SMILES | CHRM5 agonist | CHRM5 PAM | M4 PAM | CHRM4 agonist | M5 antag | CHRM4 antagonist
COc1ccc(/C=C/C(=O)NC(=S)NNC(=O)c2cnccn2)cc1 | 1 | -1 | 0 | 0 | -1 | 2
Cc1sc2ncnc(N3CCC(C(=O)Nc4ccc(Cl)cc4Cl)CC3)c2c1C | 0 | 5 | 38* | 13 | 0 | 0
COC(=O)c1cc(CNC(=O)c2ccccc2OCc2c(C)noc2C)ccc1OC | -1 | 2 | 18* | 5 | -25 | 1
O=C(CN1CCc2ccccc2C1)Nc1ccc(OC(F)(F)F)cc1 | -7 | -20 | -16 | -1 | 18 | 82*
COC(=O)c1c(N)[nH]c(C(=O)c2ccccc2)c1-c1ccccc1Br | -2 | -10 | 6 | 7 | 5 | -1
COc1cccc(CNc2nc(NCc3ccccc3)nc3ccsc23)c1 | 31* | -21 | -16 | 58* | 45* | 44*
COc1ccc(C/C(C)=N/NC(=O)c2cccnc2)cc1 | -2 | 19* | 33* | 2 | 0 | -18
CC(C)C[C@@H]1CC2=C(C(=O)OC(C)(C)O2)[C@H](c2ccc(Cl)cc2)O1 | -4 | -9 | -5 | -3 | 1 | -3
CCC1=NN(C(=O)c2ccc(C)cc2)C(O)(c2ccc(Br)cc2)C1 (configuration not stated) | -2 | 0 | 4 | -1 | -2 | 0
COc1ccc(CCNC(=O)c2sc(=S)n(C)c2N)cc1 | 2 | -13 | -7 | 6 | 9 | 4
c1ccc2c(c1)OC(CCCN1CCCCC1)c1ccccc1S2 (configuration not stated) | -10 | -28 | -17 | 12 | 22 | 19
COc1ccc(Oc2cccc(Cl)c2CNC(=O)CCCC(=O)O)cc1 | -4 | -11 | 2 | 1 | 18 | 11
CC(=O)Nc1ccc(NC(=O)c2nc(S(=O)(=O)Cc3cccc(C)c3)ncc2Cl)cc1 | -6 | -7 | -7 | 0 | 17 | 18
Cc1ccc(C)c(S(=O)(=O)N(C)C2(C)CCS(=O)(=O)C2)c1 (configuration not stated) | -1 | 4 | 5 | 1 | 4 | -9
CCCCNC(=O)C1c2ccccc2OCC(=O)N1Cc1ccccc1 (configuration not stated) | 1 | 12 | 23* | 1 | -16 | -11
Nc1nc(Cl)cc(N2CCC(c3cc(-c4ccc(Cl)cc4)n[nH]3)CC2)n1 | 14 | -25 | -7 | 26 | 39* | 36*
C=CCNC(=O)c1cnn(-c2ccccc2)c1-c1ccccc1 | -3 | 1 | -3 | 3 | -1 | -16
CCN(CC)S(=O)(=O)c1ccc(NCc2ccccn2)nc1 | 0 | -2 | 5 | 0 | 5 | -6
CSc1nc(SCc2ccccc2)[nH]c(=O)n1 | 0 | -7 | 15 | -1 | 6 | -4
Cc1cccc(NC(=O)COC(=O)CC2CCCC2)c1C | 0 | 0 | 3 | 0 | -3 | -12

High-throughput results from PubChem BioAssay.
